Bioassay records deposited in PubChem by several laboratories.
Fh CTSL1 inh – Fasciola hepatica cathepsin L1 inhibitors, primary screen, counter-screen for PFM18AAP inhibitor project, biochemical, QFRET, fluorogenic peptide substrate | recombinant F. hepatica cathepsin L1, Z-Leu-Arg-MCA fluorescence | inhibition, % at 5.96 µM | actives 0.49% (n = 300,000) | AID 1906, 2009;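 active = inhibition above the mean of all tested compounds plus 3 SD, set per screening campaign, cut at about 17% in these data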;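 also: 0% = plate median of test compound wells and 100% = 1 µM Z-Phe-Ala-diazomethylketone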
GSTO1 counter – inhibitors of recombinant GSTO1, primary screen, counter-screen for RBBP9 inhibitor project, biochemical, fluorescence polarization; actives 1.1% (n = 300,000); Glutathione S-transferase omega-1 (Homo sapiens), P78417; AID 1974, 2009; inhibition, % at 5.96 µM; activity-based probe fluorescence polarization;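 active = inhibition above the campaign mean inhibition plus 3 SD, cut at about 35% in these data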;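 also: 0% = GSTO1-1 with DMSO and 100% = wells lacking GSTO1-1 enzyme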
Target sequence (P78417 whole entry, looked up): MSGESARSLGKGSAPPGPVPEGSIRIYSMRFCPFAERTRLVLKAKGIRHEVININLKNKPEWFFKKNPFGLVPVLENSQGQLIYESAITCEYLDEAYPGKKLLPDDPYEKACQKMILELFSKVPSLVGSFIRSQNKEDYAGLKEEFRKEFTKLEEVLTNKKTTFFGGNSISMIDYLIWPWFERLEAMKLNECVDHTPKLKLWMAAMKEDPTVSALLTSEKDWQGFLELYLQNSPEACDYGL
PP5 primary – PP5 phosphatase inhibitors, primary screen, biochemical, fluorescence. inhibition, % at 6.7 µM. purified PP5c, OMFP substrate fluorescence. AID 1987, 2009. Serine/threonine-protein phosphatase 5 (Homo sapiens), P53041. actives 0.18% (n = 320,000);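 active = inhibition above the campaign's mean inhibition across all tested compounds plus 3 SD, cut at about 9.5% in these data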;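 also: 0% = DMSO only and 100% = 100 µM cantharidin control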
Target sequence (P53041 whole entry, looked up): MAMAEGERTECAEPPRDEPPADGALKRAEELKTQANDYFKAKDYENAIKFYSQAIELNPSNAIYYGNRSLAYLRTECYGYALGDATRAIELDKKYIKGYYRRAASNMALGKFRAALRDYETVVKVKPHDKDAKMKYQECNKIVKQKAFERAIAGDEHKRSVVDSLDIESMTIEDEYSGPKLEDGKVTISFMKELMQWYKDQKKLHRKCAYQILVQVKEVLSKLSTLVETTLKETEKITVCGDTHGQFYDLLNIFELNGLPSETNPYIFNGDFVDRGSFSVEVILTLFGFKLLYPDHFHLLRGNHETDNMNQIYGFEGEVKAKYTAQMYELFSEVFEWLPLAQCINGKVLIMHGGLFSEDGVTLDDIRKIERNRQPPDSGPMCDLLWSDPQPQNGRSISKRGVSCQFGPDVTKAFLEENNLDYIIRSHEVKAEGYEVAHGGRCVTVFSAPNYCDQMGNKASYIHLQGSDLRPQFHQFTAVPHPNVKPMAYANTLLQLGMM
PAD4 FP inh – human PAD4 inhibitors, primary screen, biochemical, fluorescence polarization, 1536-well format; Protein-arginine deiminase type-4 (Homo sapiens), Q9UM07; recombinant PAD4, RCA probe fluorescence polarization; inhibition, % at 6.36 µM; actives 0.41% (n = 330,000); AID 485272, 2010;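 active = percent inhibition above a cutoff equal to the mean of all tested compounds plus 3 SD, cut at about 15% in these data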;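 also: 0% = PAD4 with RCA probe and DMSO and 100% = probe without PAD4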
Apaf-1 inh – inhibitors of human Apaf-1 apoptosome, primary screen, biochemical, DEVD-Rh110 fluorescence, uHTS. Apoptotic protease-activating factor 1 (Homo sapiens), O14727. reconstituted apoptosome caspase-3 activity. inhibition, % at 20 µM. actives 0.71% (n = 330,000). AID 489030, 2010; active = inhibition of at least 40% at 20 µM;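 also: plate controls were DMSO wells for no effect and DEVD-CHO caspase inhibitor wells for full effect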
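Material: reconstituted apoptosome with Apaf-1, cytochrome c, caspase-9, procaspase-3, dATP. Technique: Rh110 fluorescence intensity. Buffer or medium: pH 7.5 Hepes buffer with CHAPS, BSA, DTT. Times: 30 min plus 50 min, RT.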
UCH37 DUB inh – inhibitors of human UCH37 deubiquitinase, primary screen, biochemical, Ub-AMC cleavage, fluorescence; purified proteasome/UCH37; inhibition, % (concentration not given with the values); actives 0.33% (n = 330,000); AID 588478, 2011;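 active = mean inhibition over replicate wells above about 20%, limit read from the data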;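 also: 0% = compound-free wells with enzyme and 100% = wells lacking proteasome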
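assay system = human UCH37 enzyme supplied as purified proteasome complex | amount = proteasome at 0.15 nM in the dispensed enzyme solution | schedule = 30 min compound-proteasome preincubation then 25 min substrate reaction, room temperature | measured by = fluorescence, ex 355 nm, em 460 nm | benchmarks = no-proteasome wells (full inhibition) and compound-free wells (no inhibition)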
Apaf-1 inh conf – Apaf-1 inhibitors, single-dose retest, confirmation, biochemical, fluorescence, DEVD-Rh110, 20 µM; shares compounds with Apaf-1 inh; reconstituted apoptosome, caspase-3 DEVD-Rh110 fluorescence; inhibition, % at 20 µM; actives 25% (n = 1,800); AID 504614, 2011;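 active = mean inhibition of at least 40% at 20 µM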;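 also: plate controls were DMSO wells for no effect and DEVD-CHO caspase inhibitor control wells for full effect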
Rh110 interf inh – Rh110 fluorescence interference by putative Apaf-1 inhibitors, confirmation, artefact control for Apaf-1 inhibitor project, biochemical, 20 µM | shares compounds with Apaf-1 inh | activation (fluorescence interference), % at 20 µM | AID 504615, 2011 | quenched caspase reaction | 1,800 tested, under 10 active;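 active = signal rise of 40% or more at 20 µM, treated as a fluorescence artifact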
Fluor interf inh – fluorescence interference of Apaf-1 inhibitor hits, dose response, artefact control for Apaf-1 inhibitor project; shares compounds with Apaf-1 inh; fluorescence interference counterscreen, Apaf-1 assay format; IC50, µM; 460 tested, under 10 active; AID 588538, 2011; call rule not given here
* = called active by the depositor. An excerpt weighted towards active compounds, which were near 2% of everything screened.

What do the screens show for `CC(C)C[C@H](NC(=O)c1nc[nH]c1C(=O)NC1CCNCC1)C(=O)OC(C)(C)C`?
Fh CTSL1 inh: -2; GSTO1 counter: -3; PP5 primary: 3; PAD4 FP inh: -5; Apaf-1 inh: 0; UCH37 DUB inh: -6

Results for Cc1ccc(NC(=O)CN2C(=O)S/C(=C/c3ccc(-c4cc(C(=O)O)ccc4C)o3)C2=O)cc1C ?
Fh CTSL1 inh: 5; GSTO1 counter: -4; PP5 primary: 2; PAD4 FP inh: -7; Apaf-1 inh: 42*; UCH37 DUB inh: -2; Apaf-1 inh conf: 38; Rh110 interf inh: 10

Results for COc1ccc(C(=O)Nc2ccccc2C(=O)NN=Cc2ccco2)cc1 ?
UCH37 DUB inh: 5

Results for COCCCNC(=O)c1ccc2c3c(onc13)-c1ccccc1C2=O ?
Fh CTSL1 inh: 22*; GSTO1 counter: 44*; PP5 primary: 3; PAD4 FP inh: -16; Apaf-1 inh: 80*; UCH37 DUB inh: 24*; Apaf-1 inh conf: 74*; Rh110 interf inh: 9; Fluor interf inh: >100

How did CCN(Cc1ccccc1)S(=O)(=O)c1ccc(C(=O)N(CCCN(C)C)c2nc3cc(OC)ccc3s2)cc1 do in these assays?
Fh CTSL1 inh: 0; GSTO1 counter: 16; PP5 primary: 2; PAD4 FP inh: -1; Apaf-1 inh: 40*; UCH37 DUB inh: 6; Apaf-1 inh conf: 15; Rh110 interf inh: 12

Results for CCCCCCOC(=O)C(C#N)c1nc2ccccc2nc1N1CCN(CC)CC1 (configuration not stated) ?
Fh CTSL1 inh: 11; GSTO1 counter: 4; PP5 primary: 0; PAD4 FP inh: -4; Apaf-1 inh: 42*; UCH37 DUB inh: -8; Apaf-1 inh conf: 28; Rh110 interf inh: 10

Results for C=CCn1c(COc2ccc(OC)cc2)nnc1SC(C)C(=O)NC1CC1 (configuration not stated) ?
PP5 primary: -1; PAD4 FP inh: -5; Apaf-1 inh: -9; UCH37 DUB inh: 1

What do the screens show for `COc1ccc(N(CC(=O)NN=C(C)c2ccc(C)cc2)S(=O)(=O)c2ccccc2)cc1`?
UCH37 DUB inh: 3

How did COc1cccc(C=Nn2c(N)c(S(=O)(=O)c3cccs3)c3nc4ccccc4nc32)c1 do in these assays?
UCH37 DUB inh: -124

What do the screens show for `O=C(Cc1cccs1)NN=Cc1ccco1`?
UCH37 DUB inh: 2

How did Cc1ccc(NC2=C/C(=N/S(=O)(=O)c3cccs3)c3ccccc3C2=O)cc1 do in these assays?
Fh CTSL1 inh: 60*; GSTO1 counter: 65*; PP5 primary: 3; PAD4 FP inh: 11; Apaf-1 inh: 92*; Apaf-1 inh conf: 95*; Rh110 interf inh: 7; Fluor interf inh: >100

Results for CN1CCC[C@@H]1CCNC(=O)c1c(-c2ccc3c(c2)OCO3)noc1-c1ccsc1 ?
PAD4 FP inh: -1; Apaf-1 inh: 40*; UCH37 DUB inh: 1; Apaf-1 inh conf: 11; Rh110 interf inh: 8

How did COc1ccc(CN(C)C(=O)c2cc(S(=O)(=O)NCc3ccccc3)ccc2C)c(OC)c1 do in these assays?
PP5 primary: 0; PAD4 FP inh: -2; Apaf-1 inh: 61*; UCH37 DUB inh: 4; Apaf-1 inh conf: 40*; Rh110 interf inh: 11; Fluor interf inh: >100

Results for c1coc(-c2nnc3sc(Cc4cccs4)nn23)c1 ?
Fh CTSL1 inh: -4; GSTO1 counter: 6; PP5 primary: 2; PAD4 FP inh: -8; Apaf-1 inh: -4; UCH37 DUB inh: 2

What do the screens show for `N#Cc1c(NCCO)nc(NCc2ccccc2)c2c1CCN(Cc1ccccc1)C2`?
Fh CTSL1 inh: 2; GSTO1 counter: 18; PP5 primary: 2; PAD4 FP inh: -2; Apaf-1 inh: 60*; UCH37 DUB inh: -26; Apaf-1 inh conf: 25; Rh110 interf inh: 12

What do the screens show for `CCN(CC)Cc1c(C(=O)NN=Cc2cccc(OCc3cccc(Cl)c3)c2)nnn1-c1nonc1N`?
UCH37 DUB inh: 1

What do the screens show for `Cc1ccc(N(CC(=O)NN=Cc2ccc(OC3CSC3)cc2)S(=O)(=O)c2ccccc2)c(C)c1`?
UCH37 DUB inh: 3

Results for OC(CNCC1CCCO1)Cn1c2ccc(Cl)cc2c2cc(Cl)ccc21 (configuration not stated) ?
Fh CTSL1 inh: 3; GSTO1 counter: -10; PP5 primary: 4; PAD4 FP inh: -3; Apaf-1 inh: 43*; UCH37 DUB inh: 6; Apaf-1 inh conf: 14; Rh110 interf inh: 9

How did Cc1ccc(S(=O)(=O)N2CCN(C(=O)COC(=O)c3ccc([N+](=O)[O-])o3)CC2)c(C)c1 do in these assays?
PP5 primary: 1; PAD4 FP inh: -13; Apaf-1 inh: 59*; UCH37 DUB inh: 9; Apaf-1 inh conf: 22; Rh110 interf inh: 8

How did COc1ccc(C=NNc2nc(N)cc(Cl)n2)cc1OC do in these assays?
UCH37 DUB inh: 12

How did OC(c1cc(C(F)(F)F)nc2c(C(F)(F)F)cccc12)C1CCCCN1 (configuration not stated) do in these assays?
Fh CTSL1 inh: 2; GSTO1 counter: -1; PP5 primary: -3; PAD4 FP inh: 3; Apaf-1 inh: 48*; UCH37 DUB inh: 4; Apaf-1 inh conf: 27; Rh110 interf inh: 2

How did CN1C(=O)c2cccc3c(S(=O)(=O)NCc4ccco4)ccc1c23 do in these assays?
Fh CTSL1 inh: 6; GSTO1 counter: 1; PP5 primary: 0; PAD4 FP inh: 0; Apaf-1 inh: 55*; UCH37 DUB inh: -8; Apaf-1 inh conf: 16; Rh110 interf inh: 3

How did C#CCOCCOCCOCCNc1nc(N2CCN(C(=O)CCCCCCCCCCNC(=O)[C@H](CCCCN)n3cc(CCCC(=O)O)nn3)CC2)nc(N2CCN(C(=O)CCCCCCCCCCNC(=O)[C@@H]([C@H](C)O)n3cc(C)nn3)CC2)n1 do in these assays?
Fh CTSL1 inh: 5; GSTO1 counter: -1; PP5 primary: 0; PAD4 FP inh: 2; Apaf-1 inh: 29; UCH37 DUB inh: 0

How did O=[N+]([O-])c1ccc(C=NNc2ncccc2[N+](=O)[O-])s1 do in these assays?
UCH37 DUB inh: 11
